Reference: ChEMBL document CHEMBL1126068, “Renin inhibitors containing C-termini derived from mercaptoheterocycles” (J Med Chem, 1992)

Key:
Renin = biological target: T1, Renin (Homo sapiens, UniProt P00797); test: The compound was tested in vitro for inhibition of human plasma renin.; format: cell-free
T1 sequence (P00797 whole entry): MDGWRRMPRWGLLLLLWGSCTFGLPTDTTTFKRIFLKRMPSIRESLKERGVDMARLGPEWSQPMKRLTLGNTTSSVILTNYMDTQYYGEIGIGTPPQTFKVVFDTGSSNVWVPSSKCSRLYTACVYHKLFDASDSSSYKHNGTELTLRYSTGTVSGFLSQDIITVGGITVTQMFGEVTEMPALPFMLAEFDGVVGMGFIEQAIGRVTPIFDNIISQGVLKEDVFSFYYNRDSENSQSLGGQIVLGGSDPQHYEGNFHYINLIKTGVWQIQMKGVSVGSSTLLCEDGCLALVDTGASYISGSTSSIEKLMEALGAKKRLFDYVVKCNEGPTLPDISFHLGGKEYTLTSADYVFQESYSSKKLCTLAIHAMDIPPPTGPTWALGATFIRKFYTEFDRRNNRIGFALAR
Summary of the method: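 Lyophilized human plasma was reconstituted in distilled water on the assay day. Angiotensin I was measured by radioimmunoassay (commercial kit) at pH 7.4 in phosphate buffer, 37 °C, with PMSF to block angiotensinases. Inhibitors came from a 1 mM DMF stock serially diluted to 3–5 concentrations, run in duplicate and averaged. IC50 was calculated by linear regression.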

[1] = Inhibition of plasma renin determined at Peak change in mean arterial pressure at the dose of 0.88 mg/kg administered through intravenously in Rhesus monkeys.; format: functional; details: Cercopithecidae, route intravenous
Summary of the method: (§1)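 Conscious male and female rhesus monkeys kept on a low-sodium diet, given furosemide the evening before, and fasted 18 h before and during the study. MAP was read directly and blood drawn for PRA through chronic arterial access ports. Compound was given IV via venous catheter in 0.05% acetic acid/5% dextrose/H2O, 20 min after a vehicle control. Time courses were plotted and peak changes taken; N = 2.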

[2] = Peak change in mean arterial pressure (average) at the dose of 0.88 mg/kg administered through intravenously in Rhesus monkeys.; format: functional, Cercopithecidae, Artery; details: route intravenous; summary of the method: as §1
[3] = Peak change in heart rate (average) at the dose of 0.88 mg/kg administered through intravenously in Rhesus monkeys.; format: functional, Cercopithecidae; details: route intravenous; summary of the method: as §1
[4] = Peak change in heart rate (average) at the dose of 0.35 mg/kg administered through intravenously in Rhesus monkeys.; format: functional, Cercopithecidae; details: route intravenous; summary of the method: as §1
[5] = Peak change in mean arterial pressure (average) at the dose of 0.35 mg/kg administered through intravenously in Rhesus monkeys.; format: functional, Cercopithecidae, Artery; details: route intravenous; summary of the method: as §1
[6] = Inhibition of plasma renin determined at Peak change in mean arterial pressure at the dose of 0.35 mg/kg administered through intravenously in Rhesus monkeys.; format: functional; details: Cercopithecidae, route intravenous; summary of the method: as §1
[7] = Inhibition of plasma renin determined at Peak change in mean arterial pressure at the dose of 1.19 mg/kg administered through intravenously in Rhesus monkeys.; format: functional; details: Cercopithecidae, route intravenous; summary of the method: as §1
[8] = Peak change in heart rate (average) at the dose of 1.19 mg/kg administered through intravenously in Rhesus monkeys.; format: functional, Cercopithecidae; details: route intravenous; summary of the method: as §1
[9] = Peak change in mean arterial pressure (average) at the dose of 1.19 mg/kg administered through intravenously in Rhesus monkeys.; format: functional, Cercopithecidae, Artery; details: route intravenous; summary of the method: as §1
[10] = Inhibition of plasma renin determined at Peak change in mean arterial pressure at the dose of 0.34 mg/kg administered through intravenously in Rhesus monkeys.; format: functional; details: Cercopithecidae, route intravenous; summary of the method: as §1
[11] = Peak change in mean arterial pressure (average) at the dose of 0.34 mg/kg administered through intravenously in Rhesus monkeys.; format: functional, Cercopithecidae, Artery; details: route intravenous; summary of the method: as §1
[12] = Peak change in heart rate (average) at the dose of 0.34 mg/kg administered through intravenously in Rhesus monkeys.; format: functional, Cercopithecidae; details: route intravenous; summary of the method: as §1
[13] = Inhibition of plasma renin determined at Peak change in mean arterial pressure at the dose of 0.39 mg/kg administered through intravenously in Rhesus monkeys.; format: functional; details: Cercopithecidae, route intravenous; summary of the method: as §1
[14] = Peak change in heart rate (average) at the dose of 0.39 mg/kg administered through intravenously in Rhesus monkeys.; format: functional, Cercopithecidae; details: route intravenous; summary of the method: as §1
[15] = Peak change in mean arterial pressure (average) at the dose of 0.39 mg/kg administered through intravenously in Rhesus monkeys.; format: functional, Cercopithecidae, Artery; details: route intravenous; summary of the method: as §1
[16] = Peak change in heart rate (average) at the dose of 0.40 mg/kg administered through intravenously in Rhesus monkeys.; format: functional, Cercopithecidae; details: dose 0.4 mg/kg; route intravenous; summary of the method: as §1
[17] = Inhibition of plasma renin determined at Peak change in mean arterial pressure at the dose of 0.40 mg/kg administered through intravenously in Rhesus monkeys.; format: functional; details: Cercopithecidae, route intravenous; summary of the method: as §1
[18] = Peak change in mean arterial pressure (average) at the dose of 0.40 mg/kg administered through intravenously in Rhesus monkeys.; format: functional, Cercopithecidae, Artery; details: dose 0.4 mg/kg; route intravenous; summary of the method: as §1
[19] = Peak change in mean arterial pressure (average) at the dose of 0.44 mg/kg administered through intravenously in Rhesus monkeys.; format: functional, Cercopithecidae, Artery; details: route intravenous; summary of the method: as §1
[20] = Peak change in heart rate (average) at the dose of 0.44 mg/kg administered through intravenously in Rhesus monkeys.; format: functional, Cercopithecidae; details: route intravenous; summary of the method: as §1
[21] = Inhibition of plasma renin determined at Peak change in mean arterial pressure at the dose of 0.44 mg/kg administered through intravenously in Rhesus monkeys.; format: functional; details: Cercopithecidae, route intravenous; summary of the method: as §1
[22] = Peak change in heart rate (average) at the dose of 0.42 mg/kg administered through intravenously in Rhesus monkeys.; format: functional, Cercopithecidae; details: route intravenous; summary of the method: as §1
[23] = Peak change in mean arterial pressure (average) at the dose of 0.42 mg/kg administered through intravenously in Rhesus monkeys.; format: functional, Cercopithecidae, Artery; details: route intravenous; summary of the method: as §1
[24] = Inhibition of plasma renin determined at Peak change in mean arterial pressure at the dose of 0.42 mg/kg administered through intravenously in Rhesus monkeys.; format: functional; details: Cercopithecidae, route intravenous; summary of the method: as §1

SMILES	IC50 (Renin) [nM]	further results
CC(C)(C)OC(=O)N[C@@H](Cc1ccccc1)C(=O)N[C@@H](Cc1cnc[nH]1)C(=O)N[C@@H](CC1CCCCC1)[C@@H](O)CSc1ccccn1	198	–
CN(C)CCn1nnnc1SC[C@H](O)[C@H](CC1CCCCC1)NC(=O)[C@H](Cc1cnc[nH]1)NC(=O)[C@H](Cc1ccccc1)NC(=O)OC(C)(C)C	145	–
CC(C)(C)OC(=O)N[C@@H](Cc1ccccc1)C(=O)N[C@@H](Cc1cnc[nH]1)C(=O)N[C@@H](CC1CCCCC1)[C@@H](O)CSc1nnnn1CC(=O)O	396	–
Cc1ccnc(SC[C@H](O)[C@H](CC2CCCCC2)NC(=O)[C@H](Cc2cnc[nH]2)NC(=O)[C@H](Cc2ccccc2)NC(=O)OC(C)(C)C)n1	240	–
CC(C)(C)OC(=O)N[C@@H](Cc1ccccc1)C(=O)N[C@@H](Cc1c[nH]cn1)C(=O)N[C@@H](CC1CCCCC1)[C@@H](O)CSC1CCCCC1	289	–
Cn1nc(C(F)(F)F)nc1SC[C@H](O)[C@H](CC1CCCCC1)NC(=O)[C@H](Cc1c[nH]cn1)NC(=O)[C@H](Cc1ccccc1)NC(=O)OC(C)(C)C	392	–
CC(C)(C)OC(=O)N[C@@H](Cc1ccccc1)C(=O)N[C@@H](Cc1c[nH]cn1)C(=O)N[C@@H](CC1CCCCC1)[C@@H](O)CSc1nnc(Nc2ccccc2)s1	3310	–
CN(C)CCNC(=O)Cn1nnnc1SC[C@H](O)[C@H](CC1CCCCC1)NC(=O)[C@H](Cc1c[nH]cn1)NC(=O)[C@H](Cc1ccccc1)NC(=O)OC(C)(C)C	1290	–
C=CCn1c(SC[C@H](O)[C@H](CC2CCCCC2)NC(=O)[C@H](Cc2c[nH]cn2)NC(=O)[C@H](Cc2ccccc2)NC(=O)OC(C)(C)C)nnc1C(F)(F)F	206	–
Cn1cnnc1SC[C@H](O)[C@H](CC1CCCCC1)NC(=O)[C@H](Cc1c[nH]cn1)NC(=O)[C@H](Cc1ccccc1)NC(=O)OC(C)(C)C	81	inhibition in vivo at 0.88 mg/kg [1]: 90%; Peak deltaMAP [2]: -9 mmHg; Peak deltaHR [3]: 17 beats min-1
CC(C)(C)OC(=O)N[C@@H](Cc1ccccc1)C(=O)N[C@@H](Cc1c[nH]cn1)C(=O)N[C@@H](CC1CCCCC1)[C@@H](O)CSc1ncc2ccccn12	708	–
CN1CCN(C(=O)Cn2nnnc2SC[C@H](O)[C@H](CC2CCCCC2)NC(=O)[C@H](Cc2c[nH]cn2)NC(=O)[C@H](Cc2ccccc2)NC(=O)OC(C)(C)C)CC1	359	–
CCOC(=O)Cn1nnnc1SC[C@H](O)[C@H](CC1CCCCC1)NC(=O)[C@H](Cc1cnc[nH]1)NC(=O)[C@H](Cc1ccccc1)NC(=O)OC(C)(C)C	207	–
Cn1nnnc1SC[C@H](O)[C@H](CC1CCCCC1)NC(=O)[C@H](Cc1c[nH]cn1)NC(=O)[C@H](Cc1ccccc1)NC(=O)OC(C)(C)C	32	Peak deltaHR [4]: -5 beats min-1; Peak deltaMAP [5]: -9 mmHg; inhibition in vivo at 0.35 mg/kg [6]: 89%
Cn1ccnc1SC[C@H](O)[C@H](CC1CCCCC1)NC(=O)[C@H](Cc1c[nH]cn1)NC(=O)[C@H](Cc1ccccc1)NC(=O)OC(C)(C)C	124	inhibition in vivo at 1.19 mg/kg [7]: 75%; Peak deltaHR [8]: -3 beats min-1; Peak deltaMAP [9]: -8.5 mmHg
CC(C)(C)OC(=O)N[C@@H](Cc1ccccc1)C(=O)N[C@@H](Cc1c[nH]cn1)C(=O)N[C@@H](CC1CCCCC1)[C@@H](O)CSc1nnnn1CCc1ccncc1	31	inhibition in vivo at 0.34 mg/kg [10]: 95%; Peak deltaMAP [11]: -22 mmHg; Peak deltaHR [12]: 1 beats min-1
CC(C)(C)OC(=O)N[C@@H](Cc1ccccc1)C(=O)N[C@@H](Cc1cnc[nH]1)C(=O)N[C@@H](CC1CCCCC1)[C@@H](O)CSc1nnnn1CC(N)=O	448	–
Cn1c(SC[C@H](O)[C@H](CC2CCCCC2)NC(=O)[C@H](Cc2c[nH]cn2)NC(=O)[C@H](Cc2ccccc2)NC(=O)OC(C)(C)C)nnc1C(F)(F)F	39	inhibition in vivo at 0.39 mg/kg [13]: 85%; Peak deltaHR [14]: -5 beats min-1; Peak deltaMAP [15]: -11 mmHg
CC(C)(C)OC(=O)N[C@@H](Cc1ccccc1)C(=O)N[C@@H](Cc1cnc[nH]1)C(=O)N[C@@H](CC1CCCCC1)[C@@H](O)CSc1nnnn1CC(=O)NCCN1CCOCC1	314	–
C[n+]1ccc(CCn2nnnc2SC[C@H](O)[C@H](CC2CCCCC2)NC(=O)[C@H](Cc2c[nH]cn2)NC(=O)[C@H](Cc2ccccc2)NC(=O)OC(C)(C)C)cc1	678	–
CC(C)(C)OC(=O)N[C@@H](Cc1ccccc1)C(=O)N[C@@H](Cc1c[nH]cn1)C(=O)N[C@@H](CC1CCCCC1)[C@@H](O)CS(=O)(=O)c1nnnn1CCc1cc[n+]([O-])cc1	37	Peak deltaHR [16]: 23 beats min-1; inhibition in vivo at 0.4 mg/kg [17]: 98%; Peak deltaMAP [18]: -12 mmHg
CC(C)(C)OC(=O)N[C@@H](Cc1ccccc1)C(=O)N[C@@H](Cc1c[nH]cn1)C(=O)N[C@@H](CC1CCCCC1)[C@@H](O)CSc1nnnn1CCc1ccc(O)cc1	33	–
CC(C)(C)OC(=O)N[C@@H](Cc1ccccc1)C(=O)N[C@@H](Cc1c[nH]cn1)C(=O)N[C@@H](CC1CCCCC1)[C@@H](O)CSc1nnc(C(F)(F)F)n1CCc1ccncc1	41	Peak deltaMAP [19]: -10 mmHg; Peak deltaHR [20]: -1 beats min-1; inhibition in vivo at 0.44 mg/kg [21]: 93%
CC(C)(C)OC(=O)N[C@@H](Cc1ccccc1)C(=O)N[C@@H](Cc1c[nH]cn1)C(=O)N[C@@H](CC1CCCCC1)[C@@H](O)CSc1nnnn1CCN1CCOCC1	39	Peak deltaHR [22]: -8 beats min-1; Peak deltaMAP [23]: -10.5 mmHg; inhibition in vivo at 0.42 mg/kg [24]: 90%
